Consider 1 molecule from PubChem BioAssay AID485271 (The Scripps Research Institute Molecular Screening Center, 2010).

By IC50 is commonly meant the concentration at which inhibition is half-maximal.

A short description of the experiment: HCV J6/JFH-1 viral RNA reduction – Huh-7.5 cells, quantitative PCR, fluorescence, counter-screen for HCV core dimerization inhibitor project, late-stage follow-up (AID 485271). The settings on record: Huh-7.5 HCV J6/JFH-1 infection, RT-qPCR viral RNA. In a few lines: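 Reagent: HCV 2a J6/JFH-1 virus given together with compound. Test system: HCV J6/JFH-1-infected Huh-7.5 cells. Compound: tenfold series, 100 to 0.001 µM. Replication: triplicate wells per compound concentration. Technique: TaqMan RT-qPCR of viral RNA.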
Background: A counterscreen serves to expose hits that act by an unwanted route or on another target.

Regarding `Cc1ccc(Cc2c(C)nc3nc(SCC(=O)NCCCN4CCCCCC4)nn3c2C)cc1`, the IC50 by setting is: (time point 1) 6.6 µM; (time point 2) 12 µM.
